# Experimental data as given in ChEMBL document CHEMBL3045579, “Herbicidal activity of cineole derivatives” (2010).
# Tested on: Radish
# Experiment: Pre-emergence herbicidal activity against Raphanus sativus var.Long scarlet (radish) seeds assessed as seed germination at 0.1 mol/l at 25 degC after 72 hr by laboratory-based agar medium bioassay relative to 1,8-Cineole
# Format: functional
# In short: (§1)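 Agar-plate assay as above: compound in organic solvent evaporated onto Ca/B water agar, 10 seeds × 5 dishes, 72 h at 25 °C in light. Germination, root length or shoot length at 0.1 mol L^-1 expressed relative to 1,8-cineole.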
row,Structure (SMILES),Ratio
1,"CC(C)[C@]12CC[C@@](C)(O1)[C@H](OC(=O)CC(C)(C)C)C2 (racemic) [2-exo-t-butylacetoxy-1,4-cineole]",0.8
2,"CC(=O)O[C@H]1C[C@@]2(C)CC[C@H]1C(C)(C)O2 (racemic) [3-Exo-acetoxy-1,8-cineole]",1.8
3,"CC1(C)O[C@]2(C)CC[C@@H]1[C@@H](OC(=O)c1ccccc1)C2 (racemic) [3-exo-benzoxy-1,8-cineole]",0.3

# Tested on: Lolium rigidum
# Experiment: Pre-emergence herbicidal activity against Lolium rigidum seeds assessed as concentration required to suppress shoot growth at 25 degC after 72 hr by laboratory-based agar medium bioassay
# Format: functional
row,Structure (SMILES),Activity
1,"CC(C)[C@]12CC[C@@](C)(O1)[C@H](OC(=O)CC(C)(C)C)C2 (racemic) [2-exo-t-butylacetoxy-1,4-cineole]",0.1 mol/L
2,"CC(=O)O[C@H]1C[C@@]2(C)CC[C@H]1C(C)(C)O2 (racemic) [3-Exo-acetoxy-1,8-cineole]",0.1 mol/L
3,"CC1(C)O[C@]2(C)CC[C@@H]1[C@@H](OC(=O)c1ccccc1)C2 (racemic) [3-exo-benzoxy-1,8-cineole]",0.1 mol/L

# Tested on: Radish
# Experiment: Pre-emergence herbicidal activity against Raphanus sativus var.Long scarlet (radish) seeds assessed as shoot length at 0.1 mol/l at 25 degC after 72 hr by laboratory-based agar medium bioassay relative to 1,8-Cineole
# Format: functional
# In short: as §1
row,Structure (SMILES),Ratio
1,"CC(C)[C@]12CC[C@@](C)(O1)[C@H](OC(=O)CC(C)(C)C)C2 (racemic) [2-exo-t-butylacetoxy-1,4-cineole]",0.9
2,"CC(=O)O[C@H]1C[C@@]2(C)CC[C@H]1C(C)(C)O2 (racemic) [3-Exo-acetoxy-1,8-cineole]",1
3,"CC1(C)O[C@]2(C)CC[C@@H]1[C@@H](OC(=O)c1ccccc1)C2 (racemic) [3-exo-benzoxy-1,8-cineole]",1.1

# Tested on: Lolium rigidum
# Experiment: Pre-emergence herbicidal activity against Lolium rigidum seeds assessed as root length at 0.1 mol/l at 25 degC after 72 hr by laboratory-based agar medium bioassay relative to control
# Format: functional
# In short: (§2)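 Solutions tested at 1 to 1 × 10^-4 mol L^-1. 10 seeds/dish, 5 randomized replicate dishes angled ~70°. Incubated 72 h at 25 °C in light. Solvent and no-solvent controls. Germination, root length and shoot length recorded.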
row,Structure (SMILES),Activity
1,"CC(=O)O[C@H]1C[C@@]2(C)CC[C@H]1C(C)(C)O2 (racemic) [3-Exo-acetoxy-1,8-cineole]",7.6%
2,"CC1(C)O[C@]2(C)CC[C@@H]1[C@@H](OC(=O)c1ccccc1)C2 (racemic) [3-exo-benzoxy-1,8-cineole]",10.9%

# Tested on: Lolium rigidum
# Experiment: Pre-emergence herbicidal activity against Lolium rigidum seeds assessed as concentration required to suppress root growth at 25 degC after 72 hr by laboratory-based agar medium bioassay
# Format: functional
row,Structure (SMILES),Activity
1,"CC(C)[C@]12CC[C@@](C)(O1)[C@H](OC(=O)CC(C)(C)C)C2 (racemic) [2-exo-t-butylacetoxy-1,4-cineole]",0.01 mol/L
2,"CC(=O)O[C@H]1C[C@@]2(C)CC[C@H]1C(C)(C)O2 (racemic) [3-Exo-acetoxy-1,8-cineole]",0.1 mol/L
3,"CC1(C)O[C@]2(C)CC[C@@H]1[C@@H](OC(=O)c1ccccc1)C2 (racemic) [3-exo-benzoxy-1,8-cineole]",0.01 mol/L

# Tested on: Lolium rigidum
# Experiment: Pre-emergence herbicidal activity against Lolium rigidum seeds assessed as seed germination at 0.1 mol/l at 25 degC after 72 hr by laboratory-based agar medium bioassay relative to control
# Format: functional
# In short: as §2
row,Structure (SMILES),Activity
1,"CC(=O)O[C@H]1C[C@@]2(C)CC[C@H]1C(C)(C)O2 (racemic) [3-Exo-acetoxy-1,8-cineole]",34.1%
2,"CC1(C)O[C@]2(C)CC[C@@H]1[C@@H](OC(=O)c1ccccc1)C2 (racemic) [3-exo-benzoxy-1,8-cineole]",82.2%

# Tested on: Radish
# Experiment: Pre-emergence herbicidal activity against Raphanus sativus var.Long scarlet (radish) seeds assessed as seed germination at 0.1 mol/l at 25 degC after 72 hr by laboratory-based agar medium bioassay relative to control
# Format: functional
# In short: as §2
row,Structure (SMILES),Activity
1,"CC(C)[C@]12CC[C@@](C)(O1)[C@H](OC(=O)CC(C)(C)C)C2 (racemic) [2-exo-t-butylacetoxy-1,4-cineole]",42.9%
2,"CC(=O)O[C@H]1C[C@@]2(C)CC[C@H]1C(C)(C)O2 (racemic) [3-Exo-acetoxy-1,8-cineole]",18.9%
3,"CC1(C)O[C@]2(C)CC[C@@H]1[C@@H](OC(=O)c1ccccc1)C2 (racemic) [3-exo-benzoxy-1,8-cineole]",98%

# Tested on: Radish
# Experiment: Pre-emergence herbicidal activity against Raphanus sativus var.Long scarlet (radish) seeds assessed as concentration required to suppress root growth at 25 degC after 72 hr by laboratory-based agar medium bioassay
# Format: functional
row,Structure (SMILES),Activity
1,"CC(C)[C@]12CC[C@@](C)(O1)[C@H](OC(=O)CC(C)(C)C)C2 (racemic) [2-exo-t-butylacetoxy-1,4-cineole]",0.01 mol/L
2,"CC(=O)O[C@H]1C[C@@]2(C)CC[C@H]1C(C)(C)O2 (racemic) [3-Exo-acetoxy-1,8-cineole]",0.01 mol/L
3,"CC1(C)O[C@]2(C)CC[C@@H]1[C@@H](OC(=O)c1ccccc1)C2 (racemic) [3-exo-benzoxy-1,8-cineole]",0.01 mol/L

# Tested on: Lolium rigidum
# Experiment: Pre-emergence herbicidal activity against Lolium rigidum seeds assessed as root length at 0.1 mol/l at 25 degC after 72 hr by laboratory-based agar medium bioassay relative to 1,8-Cineole
# Format: functional
# In short: as §1
row,Structure (SMILES),Ratio
1,"CC(=O)O[C@H]1C[C@@]2(C)CC[C@H]1C(C)(C)O2 (racemic) [3-Exo-acetoxy-1,8-cineole]",2.9
2,"CC1(C)O[C@]2(C)CC[C@@H]1[C@@H](OC(=O)c1ccccc1)C2 (racemic) [3-exo-benzoxy-1,8-cineole]",2.1

# Tested on: Radish
# Experiment: Pre-emergence herbicidal activity against Raphanus sativus var.Long scarlet (radish) seeds assessed as concentration required to suppress shoot growth at 25 degC after 72 hr by laboratory-based agar medium bioassay
# Format: functional
row,Structure (SMILES),Activity
1,"CC(C)[C@]12CC[C@@](C)(O1)[C@H](OC(=O)CC(C)(C)C)C2 (racemic) [2-exo-t-butylacetoxy-1,4-cineole]",0.01 mol/L
2,"CC(=O)O[C@H]1C[C@@]2(C)CC[C@H]1C(C)(C)O2 (racemic) [3-Exo-acetoxy-1,8-cineole]",1 mol/L
3,"CC1(C)O[C@]2(C)CC[C@@H]1[C@@H](OC(=O)c1ccccc1)C2 (racemic) [3-exo-benzoxy-1,8-cineole]",0.1 mol/L

# Tested on: Lolium rigidum
# Experiment: Pre-emergence herbicidal activity against Lolium rigidum seeds assessed as shoot length at 0.1 mol/l at 25 degC after 72 hr by laboratory-based agar medium bioassay relative to control
# Format: functional
# In short: as §2
row,Structure (SMILES),Activity
1,"CC(=O)O[C@H]1C[C@@]2(C)CC[C@H]1C(C)(C)O2 (racemic) [3-Exo-acetoxy-1,8-cineole]",21.3%
2,"CC1(C)O[C@]2(C)CC[C@@H]1[C@@H](OC(=O)c1ccccc1)C2 (racemic) [3-exo-benzoxy-1,8-cineole]",41.6%

# Tested on: Lolium rigidum
# Experiment: Pre-emergence herbicidal activity against Lolium rigidum seeds assessed as seed germination at 0.1 mol/l at 25 degC after 72 hr by laboratory-based agar medium bioassay relative to 1,8-Cineole
# Format: functional
# In short: as §1
row,Structure (SMILES),Ratio
1,"CC(=O)O[C@H]1C[C@@]2(C)CC[C@H]1C(C)(C)O2 (racemic) [3-Exo-acetoxy-1,8-cineole]",0.9
2,"CC1(C)O[C@]2(C)CC[C@@H]1[C@@H](OC(=O)c1ccccc1)C2 (racemic) [3-exo-benzoxy-1,8-cineole]",0.4

# Tested on: Radish
# Experiment: Pre-emergence herbicidal activity against Raphanus sativus var.Long scarlet (radish) seeds assessed as shoot length at 0.1 mol/l at 25 degC after 72 hr by laboratory-based agar medium bioassay relative to control
# Format: functional
# In short: as §2
row,Structure (SMILES),Activity
1,"CC(C)[C@]12CC[C@@](C)(O1)[C@H](OC(=O)CC(C)(C)C)C2 (racemic) [2-exo-t-butylacetoxy-1,4-cineole]",71.2%
2,"CC(=O)O[C@H]1C[C@@]2(C)CC[C@H]1C(C)(C)O2 (racemic) [3-Exo-acetoxy-1,8-cineole]",64.3%
3,"CC1(C)O[C@]2(C)CC[C@@H]1[C@@H](OC(=O)c1ccccc1)C2 (racemic) [3-exo-benzoxy-1,8-cineole]",61%

# Tested on: Lolium rigidum
# Experiment: Pre-emergence herbicidal activity against Lolium rigidum seeds assessed as shoot length at 0.1 mol/l at 25 degC after 72 hr by laboratory-based agar medium bioassay relative to 1,8-Cineole
# Format: functional
# In short: as §1
row,Structure (SMILES),Ratio
1,"CC(=O)O[C@H]1C[C@@]2(C)CC[C@H]1C(C)(C)O2 (racemic) [3-Exo-acetoxy-1,8-cineole]",1.3
2,"CC1(C)O[C@]2(C)CC[C@@H]1[C@@H](OC(=O)c1ccccc1)C2 (racemic) [3-exo-benzoxy-1,8-cineole]",0.7

# Tested on: Radish
# Experiment: Pre-emergence herbicidal activity against Raphanus sativus var.Long scarlet (radish) seeds assessed as root length at 0.1 mol/l at 25 degC after 72 hr by laboratory-based agar medium bioassay relative to 1,8-Cineole
# Format: functional
# In short: as §1
row,Structure (SMILES),Ratio
1,"CC(C)[C@]12CC[C@@](C)(O1)[C@H](OC(=O)CC(C)(C)C)C2 (racemic) [2-exo-t-butylacetoxy-1,4-cineole]",0.7
2,"CC(=O)O[C@H]1C[C@@]2(C)CC[C@H]1C(C)(C)O2 (racemic) [3-Exo-acetoxy-1,8-cineole]",1.3
3,"CC1(C)O[C@]2(C)CC[C@@H]1[C@@H](OC(=O)c1ccccc1)C2 (racemic) [3-exo-benzoxy-1,8-cineole]",0.8

# Tested on: Lolium rigidum
# Experiment: Pre-emergence herbicidal activity against Lolium rigidum seeds assessed as concentration required to suppress seed germination at 25 degC after 72 hr by laboratory-based agar medium bioassay
# Format: functional
row,Structure (SMILES),Activity
1,"CC(C)[C@]12CC[C@@](C)(O1)[C@H](OC(=O)CC(C)(C)C)C2 (racemic) [2-exo-t-butylacetoxy-1,4-cineole]",0.1 mol/L
2,"CC(=O)O[C@H]1C[C@@]2(C)CC[C@H]1C(C)(C)O2 (racemic) [3-Exo-acetoxy-1,8-cineole]",0.1 mol/L
3,"CC1(C)O[C@]2(C)CC[C@@H]1[C@@H](OC(=O)c1ccccc1)C2 (racemic) [3-exo-benzoxy-1,8-cineole]",0.1 mol/L

# Tested on: Radish
# Experiment: Pre-emergence herbicidal activity against Raphanus sativus var.Long scarlet (radish) seeds assessed as concentration required to suppress seed germination at 25 degC after 72 hr by laboratory-based agar medium bioassay
# Format: functional
row,Structure (SMILES),Activity
1,"CC(C)[C@]12CC[C@@](C)(O1)[C@H](OC(=O)CC(C)(C)C)C2 (racemic) [2-exo-t-butylacetoxy-1,4-cineole]",0.1 mol/L
2,"CC(=O)O[C@H]1C[C@@]2(C)CC[C@H]1C(C)(C)O2 (racemic) [3-Exo-acetoxy-1,8-cineole]",0.01 mol/L
3,"CC1(C)O[C@]2(C)CC[C@@H]1[C@@H](OC(=O)c1ccccc1)C2 (racemic) [3-exo-benzoxy-1,8-cineole]",1 mol/L

# Tested on: Radish
# Experiment: Pre-emergence herbicidal activity against Raphanus sativus var.Long scarlet (radish) seeds assessed as root length at 0.1 mol/l at 25 degC after 72 hr by laboratory-based agar medium bioassay relative to control
# Format: functional
# In short: as §2
row,Structure (SMILES),Activity
1,"CC(C)[C@]12CC[C@@](C)(O1)[C@H](OC(=O)CC(C)(C)C)C2 (racemic) [2-exo-t-butylacetoxy-1,4-cineole]",55.8%
2,"CC(=O)O[C@H]1C[C@@]2(C)CC[C@H]1C(C)(C)O2 (racemic) [3-Exo-acetoxy-1,8-cineole]",29.2%
3,"CC1(C)O[C@]2(C)CC[C@@H]1[C@@H](OC(=O)c1ccccc1)C2 (racemic) [3-exo-benzoxy-1,8-cineole]",42.4%
